Common to all, as to assay type: cell-based
In experiment [1] the test system is Nucleic Acid. The experiment in a line: Inhibition of microRNA miR-1 (unknown origin) transfected in mouse C2C12 cells at 5 uM after 48 hrs by luciferase reporter gene assay relative to DMSO-treated control. The method, boiled down:
(§1)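 C2C12 co-transfected at 70% confluence with miR-1 luciferase reporter (0.25 µg) plus β-galactosidase plasmid (0.25 µg, transfection control) via lipofectamine 2000. After 6 h the medium was switched to DMEM with 2% horse serum to induce differentiation, and compound was added (DMSO final 1:1000). Cells were incubated 48 h at 37 °C, 5% CO2, then luciferase read and normalized to DMSO. Triplicates, mean ± SE (n = 3).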

Experiment [2] concerns Nucleic Acid. The experiment in a line: Inhibition of microRNA miR-150 (unknown origin) transfected in mouse […] cells at 10 uM after 48 hrs by luciferase reporter gene assay relative to DMSO-treated control. The gist of the method: (§2)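 Cells transfected with the matching miRNA luciferase reporter ([…] for miR-150; A549 for miR-25 or miR-214), with β-gal as internal reference. Treated with 10 µM compound in high-glucose DMEM with 2% FBS (DMSO final 1:1000) for 48 h at 37 °C, 5% CO2. Luciferase signal was normalized to the DMSO control. Triplicates, mean ± SE (n = 3).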

Experiment [3] has as its system Nucleic Acid. The experiment in a line: Inhibition of microRNA miR-25 (unknown origin) transfected in human A549 cells at 10 uM after 48 hrs by luciferase reporter gene assay relative to DMSO-treated control. The gist of the method: as §2
In general terms: In a reporter assay the amount or activity of a reporter protein is the signal.

Experiment [4] has as its system Nucleic Acid. As to the kind of experiment: Inhibition of microRNA miR-214 (unknown origin) transfected in human A549 cells at 10 uM after 48 hrs by luciferase reporter gene assay relative to DMSO-treated control. The method, boiled down: as §2
Experiment [5] deals with Nucleic Acid. The experiment in a line: Inhibition of microRNA miR-1 (unknown origin) transfected in mouse C2C12 cells at 10 uM after 48 hrs by luciferase reporter gene assay relative to DMSO-treated control. The method, boiled down: as §1
Experiment [6] has as its system Nucleic Acid. The experiment in a line: Reduction in cytoplasmic level of microRNA miR-21 (unknown origin) transfected in human HeLa cells at 10 uM after 48 hrs by quantitative RT-PCR method relative to DMSO-treated control. The gist of the method:
(§3)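 Total RNA (TRIZOL) taken after 48 h compound or DMSO treatment from differentiated C2C12 (miR-1), HeLa (miR-21), A549 (miR-25, miR-214), MCF-7 (miR-9) and […] (miR-150). 2 µg RNA per RT with miRNA-specific primers (16 °C 30 min, 42 °C 30 min, 85 °C 5 min). TaqMan qPCR: 95 °C 10 min, then 40 cycles of 95 °C 15 s and 60 °C 1 min. Comparative Ct method, normalized to DMSO; triplicates, mean ± SE (n = 3).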

Experiment [7] relates to Nucleic Acid. The experiment in a line: Inhibition of microRNA miR-9 (unknown origin) transfected in human MCF7 cells at 10 uM after 48 hrs by luciferase reporter gene assay relative to DMSO-treated control. The gist of the method: (§4)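 Reporter cells for miR-21 (HeLa) or miR-9 (MCF-7) given 10 µM compound for 48 h. Luciferase signal normalized to DMSO control. Triplicates, mean ± SE (n = 3).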

The subject of experiment [8] is Nucleic Acid. The experiment in a line: Reduction in cytoplasmic level of microRNA miR-9 (unknown origin) transfected in human MCF7 cells at 10 uM after 48 hrs by quantitative RT-PCR method relative to DMSO-treated control. The method, boiled down: as §3
Experiment [9] relates to Nucleic Acid. As to the kind of experiment: Inhibition of microRNA miR-21 (unknown origin) transfected in human HeLa cells at 10 uM after 48 hrs by luciferase reporter gene assay relative to DMSO-treated control. The method, boiled down: as §4
The subject of experiment [10] is Nucleic Acid. The experiment in a line: Inhibition of microRNA miR-1 (unknown origin) transfected in mouse C2C12 cells after 48 hrs by luciferase reporter gene assay relative to DMSO-treated control. The gist of the method: as §1
Experiment [11] concerns Nucleic Acid. As to the kind of experiment: Reduction in cytoplasmic level of microRNA miR-150 (unknown origin) transfected in mouse […] cells at 10 uM after 48 hrs by quantitative RT-PCR method relative to DMSO-treated control. The method, boiled down: as §3
The subject of experiment [12] is Nucleic Acid. The experiment in a line: Reduction in cytoplasmic level of microRNA miR-25 (unknown origin) transfected in human A549 cells at 10 uM after 48 hrs by quantitative RT-PCR method relative to DMSO-treated control. The gist of the method: as §3
The subject of experiment [13] is Nucleic Acid. The experiment in a line: Reduction in cytoplasmic level of microRNA miR-214 (unknown origin) transfected in human A549 cells at 10 uM after 48 hrs by quantitative RT-PCR method relative to DMSO-treated control. The method, boiled down:
as §3

Experiment [14] concerns Nucleic Acid. As to the kind of experiment: Reduction in cytoplasmic level of microRNA miR-1 (unknown origin) transfected in mouse C2C12 cells at 10 uM after 48 hrs by quantitative RT-PCR method relative to DMSO-treated control. The gist of the method: as §3

The source made the active and inactive calls. The calls are words filed in the database; no cut-off is given here.

With `COC12C(=O)c3ccccc3C(=O)C1C(c1ccc(OC(=O)OC(C)(C)C)c3ncccc13)=C2[Si](C)(C)C` (centres undefined), the inhibition result in [1] was “inactive”.
As for `COC12C(=O)c3ccccc3C(=O)C1C(c1ccccn1)=C2c1ccccc1` (centres undefined), the fold change (FC) is 1.16 in [2], 0.95 in [3], 0.95 in experiment [4] and 0.9 in [5].
As for `COC12C(=O)c3ccccc3C(=O)C1C(C1CC1)=C2c1cncc2ccccc12` (centres undefined), the fold change (FC) in [2] worked out at 1.75; in experiment [3] it was 1.16; in [4] it was 1.1; in experiment [5], 0.87.
Turning to `COc1ccc(C2=C([Si](C)(C)C)C3(OC)C(=O)c4ccccc4C(=O)C23)c2cccnc12` (centres undefined), the inhibition result in experiment [1] is “Active”.
Turning to `COC12C(=O)c3ccccc3C(=O)C1C(C1CC1)=C2c1ccc(OC(=O)OC(C)(C)C)c2ncccc12` (centres undefined), in experiment [1], the inhibition entry is “inactive”.
As for `COC12C(=O)c3ccccc3C(=O)C1C(c1ccc(OC(C)=O)c3ncccc13)=C2[Si](C)(C)C` (centres undefined), in experiment [1], the inhibition result was “inactive”.
Turning to `COC12C(=O)c3ccccc3C(=O)C1C(C1CC1)=C2c1cncnc1` (centres undefined), the fold change (FC) in [2] was 1.02; in experiment [3], 1.16; in experiment [4], 1.28; in experiment [5], 2.06.
As to `COC12C=C(c3ccc(OC(=O)OC(C)(C)C)c4ncccc34)C1C(=O)c1ccccc1C2=O` (centres undefined), in [1], the inhibition result is “inactive”.
The same measure, in the same setting: the same measure for `COC12C=C(c3ccc(O)c4ncccc34)C1C(=O)c1ccccc1C2=O` (centres undefined): “inactive”; for `COC12C(=O)c3ccccc3C(=O)C1C(c1ccc(O)c3ncccc13)=C2[Si](C)(C)C` (centres undefined): “Active”.
Still for that read-out and setting: the same measure for `COC12C(=O)c3ccccc3C(=O)C1C(c1ccccc1)=C2c1ccc(O)c2ncccc12` (centres undefined): “Active”; for `COc1ccc(C2=CC3(OC)C(=O)c4ccccc4C(=O)C23)c2cccnc12` (centres undefined): “inactive”; for `COC12C=C(c3ccc(OC(C)=O)c4ncccc34)C1C(=O)c1ccccc1C2=O` (centres undefined): “inactive”.
Take `COC12C(=O)c3ccccc3C(=O)C1C(C1CC1)=C2c1ccc(O)c2ncccc12` (centres undefined): the inhibition result in experiment [1] is “Active”.
Take `COc1ccc(C2=C(C3CC3)C3C(=O)c4ccccc4C(=O)C23OC)c2cccnc12` (centres undefined): in [1], the inhibition entry was “Active”.
As for `COc1ccc(C2=C(c3ccccc3)C3C(=O)c4ccccc4C(=O)C23OC)c2cccnc12` (centres undefined), the inhibition entry in experiment [1] is “Active”.
As for `COC12C(=O)c3ccccc3C(=O)C1C(c1ccccc1)=C2c1ccc(OC(C)=O)c2ncccc12` (centres undefined), the inhibition result in [1] is “inactive”.
As for `COC12C(=O)c3ccccc3C(=O)C1C(C1CC1)=C2c1cnccn1` (centres undefined), the fold change (FC) is 1.63 in experiment [2], 0.83 in [3], 0.74 in experiment [4] and 0.84 in [5].
For `COC12C(=O)c3ccccc3C(=O)C1C(c1cnccn1)=C2c1ccccc1` (centres undefined) the same measures were 1.32, 1.01, 0.93 and 1.12.
With `COC12C(=O)c3ccccc3C(=O)C1C(C1CC1)=C2c1ccc(OC(C)=O)c2ncccc12` (centres undefined), in experiment [1], the inhibition entry was “inactive”.
With `COC12C(=O)c3ccccc3C(=O)C1C(C1CC1)=C2c1cccnc1` (centres undefined), the fold change (FC) in [2] worked out at 1.04; in [3] it was 0.97; in experiment [4], 0.91; in experiment [5], 0.93.
Consider `COC12C(=O)c3ccccc3C(=O)C1C(C1CC1)=C2c1cnc2ccccc2c1` (centres undefined), for which the fold change (FC) in [2] came out at 0.83; in [3], 1; in experiment [4], 0.93; in experiment [5] it was 1.36.
In the same order, the values of `COC12C(=O)c3ccccc3C(=O)C1C(C1CC1)=C2c1ccccn1` (centres undefined) are 1.2, 0.92, 0.82 and 1.55.
Turning to `COC12C(=O)c3ccccc3C(=O)C1C(c1ccccc1)=C2c1ccc(OC(=O)OC(C)(C)C)c2ncccc12` (centres undefined), the fold change (FC) in [2] was found to be 1.35; in [3], 0.95; in experiment [4], 1.01; in experiment [5] it was 7.11; in experiment [14] it was 4. The result in experiment [6], in [8], in experiment [11], in [12] and in experiment [13] was inactive. The inhibition entry in experiment [7] and in experiment [9] was “inactive” throughout. For the same compound, in [10], the inhibition result was “Dose-dependent effect”.
Regarding `COC12C(=O)c3ccccc3C(=O)C1C(c1ccccc1)=C2c1ccccc1` (centres undefined), the fold change (FC) in experiment [2] was 0.91; in experiment [3] it was 0.63; in experiment [4], 0.58; in [5] it was 0.45.

The values above are taken from ChEMBL document CHEMBL2434879, “Small molecular inhibitors of miR-1 identified from photocycloadducts of acetylenes with 2-methoxy-1,4-naphthalenequinone” (Bioorg Med Chem, 2013).
